Reference: ChEMBL document CHEMBL1156795, “Rational design of 5-phenyl-3-isoxazolecarboxylic acid ethyl esters as growth inhibitors of Mycobacterium tuberculosis. a potent and selective series for further drug development” (J Med Chem, 2010)
Values after ≈ are worked out from the molar mass of the structure shown. Active and inactive are the calls of the source. The calls are words filed in the database; no cut-off is given here.

What was measured:
[1] = test system: Mycobacterium tuberculosis; experiment: Antimycobacterial activity against Mycobacterium tuberculosis H37Rv after […] by microplate alamar; type: functional
In short: (§1)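 Microplate Alamar blue assay (MABA) on Mtb H37Rv. MIC reported as the average of two to three independent experiments.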

Vero = experiment: (§2) Cytotoxicity against african green monkey Vero cells after 72 hrs; type: cell-based, Chlorocebus sabaeus; conditions: Chlorocebus sabaeus, Vero, 72 h
[2] = test system: Mycobacterium tuberculosis; experiment: Antimycobacterial activity against Mycobacterium tuberculosis H37Rv expressing pFCA-luxAB after 10 days by low-oxygen recovery assay; type: functional; conditions: 240 h
In short: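 Low oxygen recovery assay (LORA): a luminescence-based read-out of activity against non-replicating Mtb under oxygen-deprived conditions. MIC averaged over two to three independent experiments.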

[3] = test system: Mycobacterium tuberculosis; experiment: Antimycobacterial activity against Mycobacterium tuberculosis H37Rv; type: functional; in short: as §1
Staphylococcus aureus = experiment: Antimicrobial activity against Staphylococcus aureus; type: functional
Candida albicans = experiment: Antimicrobial activity against Candida albicans; type: functional
Escherichia coli = experiment: Antimicrobial activity against Escherichia coli; type: functional
Toxoplasma gondii = experiment: Antimicrobial activity against Toxoplasma gondii; type: functional, organism-based
[4] = test system: Mycolicibacterium smegmatis; experiment: Antimicrobial activity against Mycobacterium smegmatis; type: functional
[5] = as §2; type: cell-based, Chlorocebus sabaeus; conditions: chlorocebus sabaeus, Vero cells; read-out: MIC

Compound | MIC [1] [µM] | IC50 (Vero) [µM] | MIC [2] [µM] | also measured
CCOC(=O)c1cc(-c2cccc(OCc3ccccc3Cl)c2)on1 | 0.9 (≈ 0.322 µg/mL) | > 128 | 10.1 (≈ 3.61 µg/mL) | 
CCOC(=O)c1cc(/C=C/c2cccc(C(F)(F)F)c2)on1 |  |  |  | MIC [3]: 0.73 µM (≈ 0.227 µg/mL)
CCOC(=O)c1cc(-c2cccc(OCc3ccc(Cl)c(Cl)c3)c2)on1 | 2.7 (≈ 1.06 µg/mL) |  | 10.6 (≈ 4.16 µg/mL) | 
CCOC(=O)c1ccc(COc2cccc(-c3cc(C(=O)OCC)no3)c2)cc1 | 0.4 (≈ 0.158 µg/mL) | > 128 | 32.7 (≈ 12.9 µg/mL) | 
O=[N+]([O-])c1cn2c(n1)OC[C@@H](OCc1ccc(OC(F)(F)F)cc1)C2 [PRETOMANID] | 0.3 (≈ 0.108 µg/mL) |  | 3.8 (≈ 1.37 µg/mL) | 
CCOC(=O)c1cc(-c2cccc(OCc3cc(F)ccc3Cl)c2)on1 | 0.9 (≈ 0.338 µg/mL) |  | 15.1 (≈ 5.67 µg/mL) | 
CCOC(=O)c1cc(-c2cccc(OCc3cccc(Br)c3)c2)on1 | 0.8 (≈ 0.322 µg/mL) | > 128 | 12.7 (≈ 5.11 µg/mL) | 
CCOC(=O)c1cc(-c2cccc(OCc3c(F)ccc(F)c3F)c2)on1 | 1 (≈ 0.377 µg/mL) |  | 10.9 (≈ 4.11 µg/mL) | 
CCOC(=O)c1cc(-c2cccc(OCc3ccccc3)c2)on1 | 1.2 (≈ 0.388 µg/mL) | > 128 | 41.5 (≈ 13.4 µg/mL) | 
CCOC(=O)c1cc(-c2cccc(OCc3cccc(F)c3)c2)on1 | 0.8 (≈ 0.273 µg/mL) | > 128 | 18.9 (≈ 6.45 µg/mL) | 
CCOC(=O)c1cc(-c2cccc(OCc3cccc(C)c3)c2)on1 | 1.2 (≈ 0.405 µg/mL) | > 128 | 14.9 (≈ 5.03 µg/mL) | 
CCOC(=O)c1cc(-c2cccc(OCc3ccccc3[N+](=O)[O-])c2)on1 | 1.5 (≈ 0.553 µg/mL) | > 128 | 25.8 (≈ 9.5 µg/mL) | 
CCOC(=O)c1cc(-c2cccc(OCc3cccc(C(F)(F)F)c3)c2)on1 | 0.6 (≈ 0.235 µg/mL) | > 128 | 8 (≈ 3.13 µg/mL) | MIC (Staphylococcus aureus): > 100 µM; MIC (Candida albicans): > 100 µM; MIC (Escherichia coli): > 100 µM; Activity (Toxoplasma gondii): inactive; MIC [4]: > 100 µM
CCOC(=O)c1cc(-c2cccc(OCc3ccc(F)cc3)c2)on1 | 1.8 (≈ 0.614 µg/mL) |  | 24 (≈ 8.19 µg/mL) | 
CCOC(=O)c1cc(-c2cccc(OCc3ccc(C(F)(F)F)cc3)c2)on1 | 0.4 (≈ 0.157 µg/mL) | > 128 | 11.8 (≈ 4.62 µg/mL) | 
OC(c1cc(C(F)(F)F)nc2c(C(F)(F)F)cccc12)C1CCCCN1 (stereo not drawn) [MEFLOQUINE] |  |  |  | MIC [3]: 13 µM (≈ 4.92 µg/mL)
CCOC(=O)c1cc(COc2cc(C(F)(F)F)nc3c(C(F)(F)F)cccc23)on1 |  |  |  | MIC [3]: 0.9 µM (≈ 0.391 µg/mL)
CCOC(=O)c1cc(-c2cccc(OCc3cc(F)cc(F)c3)c2)on1 | 4.4 (≈ 1.58 µg/mL) | > 128 | 16.6 (≈ 5.96 µg/mL) | 
CCOC(=O)c1cc(-c2cccc(OCc3cccc(OC)c3)c2)on1 | 2.1 (≈ 0.742 µg/mL) | > 128 | 26.7 (≈ 9.44 µg/mL) | 
CCOC(=O)c1cc(-c2cccc(OCc3cc(F)ccc3F)c2)on1 | 0.9 (≈ 0.323 µg/mL) | > 128 | 23.7 (≈ 8.52 µg/mL) | 
CCOC(=O)c1cc(-c2cccc(OCc3cccc(Cl)c3)c2)on1 | 1 (≈ 0.358 µg/mL) | > 128 | 10.8 (≈ 3.86 µg/mL) | 
CCOC(=O)c1cc(-c2cccc(OCc3cccc(F)c3F)c2)on1 | 1.6 (≈ 0.575 µg/mL) | > 128 | 26.8 (≈ 9.63 µg/mL) | 
CCOC(=O)c1cc(-c2cccc(OCc3c(F)cccc3F)c2)on1 | 1.2 (≈ 0.431 µg/mL) | > 128 | 12.8 (≈ 4.6 µg/mL) | 

Compound | MIC [1] [µM] | IC50 (Vero) [µM] | MIC [2] [µM] | also measured
CCOC(=O)c1cc(-c2ccccc2NC(=O)c2ccccc2)on1 | > 128 |  | > 128 | 
CCOC(=O)c1cc(-c2cccc(OCc3ccccc3F)c2)on1 | 1.1 (≈ 0.375 µg/mL) |  | 19.1 (≈ 6.52 µg/mL) | 
CCOC(=O)c1cc(-c2cccc(NCc3cccc(C(F)(F)F)c3)c2)on1 | 1.1 (≈ 0.429 µg/mL) | > 128 | 15.3 (≈ 5.97 µg/mL) | 
CCOC(=O)c1cc(-c2cccc(Oc3cccc(C(F)(F)F)c3)c2)on1 | 1 (≈ 0.377 µg/mL) | > 128 | 10.5 (≈ 3.96 µg/mL) | 
CCOC(=O)c1cc(-c2cccc(OCc3cccc(C(=O)N4CCOCC4)c3)c2)on1 | > 128 | > 128 | > 128 | 
CCOC(=O)c1cc(-c2cccc(OCc3cccc(C#N)c3)c2)on1 | 0.6 (≈ 0.209 µg/mL) | > 128 | 26.5 (≈ 9.23 µg/mL) | 
CCOC(=O)c1cc(-c2cccc(OCc3ccc(F)c(F)c3)c2)[nH]n1 | 32 (≈ 11.5 µg/mL) |  | > 128 | 
CCOC(=O)c1cc(-c2cccc(OCc3ccc(F)cc3F)c2)on1 | 1 (≈ 0.359 µg/mL) | > 128 | 15.7 (≈ 5.64 µg/mL) | 
CCOC(=O)c1cc(-c2cccc(OCc3ccc(F)c(F)c3)c2)on1 | 0.6 (≈ 0.216 µg/mL) | > 128 | 19.2 (≈ 6.9 µg/mL) | 
CCOC(=O)c1cc(-c2ccc(NCc3cccc(C(F)(F)F)c3)cc2)on1 | 0.6 (≈ 0.234 µg/mL) | > 128 | 6.3 (≈ 2.46 µg/mL) | 
CCOC(=O)c1cc(-c2cccc(OCC(=O)N3CCOCC3)c2)on1 | 13.8 (≈ 4.97 µg/mL) |  | 48.9 (≈ 17.6 µg/mL) | 
CCOC(=O)c1cc(-c2cccc(Oc3cc(C(F)(F)F)nc4ccccc34)c2)on1 |  |  |  | MIC [3]: 0.95 µM (≈ 0.407 µg/mL)
CCOC(=O)c1cc(-c2cccc(OCc3cccc(N)c3)c2)on1 | 1.5 (≈ 0.508 µg/mL) | > 128 | 25.8 (≈ 8.73 µg/mL) | 
CCOC(=O)c1cc(-c2cccc(OCc3cccc(OC(F)(F)F)c3)c2)on1 | 0.7 (≈ 0.285 µg/mL) | 101 | 13.1 (≈ 5.34 µg/mL) | 
NNC(=O)c1ccncc1 [ISONIAZID] | 0.5 (≈ 0.0686 µg/mL) |  | > 128 | MCC at 72 h [5]: > 128 µM
CCOC(=O)c1cc(-c2cccc(OCc3ccc(F)c(F)c3F)c2)on1 | 0.9 (≈ 0.34 µg/mL) | > 128 | 12.6 (≈ 4.75 µg/mL) | 
CO[C@H]1/C=C/O[C@@]2(C)Oc3c(C)c(O)c4c(O)c(c(/C=N/N5CCN(C)CC5)c(O)c4c3C2=O)NC(=O)/C(C)=C\C=C\[C@H](C)[C@H](O)[C@@H](C)[C@@H](O)[C@@H](C)[C@H](OC(C)=O)[C@@H]1C [RIFAMPIN] | 0.1 (≈ 0.0823 µg/mL) |  | 1.9 (≈ 1.56 µg/mL) | 
CCOC(=O)c1cc(-c2cccc(O)c2)on1 | 7.3 (≈ 1.7 µg/mL) |  | 114 (≈ 26.6 µg/mL) | 
CCOC(=O)c1cc(-c2cccc(OCc3ccccc3C(F)(F)F)c2)on1 | 1.5 (≈ 0.587 µg/mL) | > 128 | 34.8 (≈ 13.6 µg/mL) | 
CCOC(=O)c1cc(-c2cccc(OCc3cccc([N+](=O)[O-])c3)c2)on1 | 0.6 (≈ 0.221 µg/mL) | > 128 | 8.7 (≈ 3.2 µg/mL) | 
CCOC(=O)c1cc(-c2cccc(OCc3cccc(C(F)(F)F)c3F)c2)on1 | 0.6 (≈ 0.246 µg/mL) | > 128 | 7 (≈ 2.87 µg/mL) | 
CCOC(=O)c1cc(-c2ccc(C(O)c3cccc(OC)c3)cc2)on1 (stereo not drawn) | 2.8 (≈ 0.989 µg/mL) |  | 23.9 (≈ 8.45 µg/mL) | 
CCOC(=O)c1cc(-c2cccc(NC(=O)c3cccc(C(F)(F)F)c3)c2)on1 | 1.4 (≈ 0.566 µg/mL) | > 128 | 28.3 (≈ 11.4 µg/mL) | 
